Test results as given in ChEMBL document CHEMBL2401625, “Synthesis and evaluation of pharmacological properties of some new xanthone derivatives with piperazine moiety” (Bioorg Med Chem Lett, 2013).
Each block holds one molecule with its values, some of them ahead of it. Active and inactive are the calls of the source. The calls are words filed in the database; no cut-off is given here.

Key:
Mus musculus [1] = assay: Anticonvulsant activity in CF1 mouse assessed as protection against subcutaneous metrazole-induced seizures at 300 mg/kg, ip after 0.5 hrs; format: functional, organism-based; parameters: dose 300 mg/kg
Outline: (§1)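 Mice given compound i.p. at 30, 100 or 300 mg/kg and tested 0.5 or 4 h after dosing. Seizures were induced by maximal electroshock (MES) or subcutaneous metrazole (ScMet). Prevention of seizures counts as protection. Result is recorded as number of animals protected over number tested.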

Mus musculus [2] = assay: Anticonvulsant activity in CF1 mouse assessed as protection against maximal electroshock-induced seizures at 30 mg/kg, ip after 0.5 hrs; format: functional, organism-based; parameters: dose 30 mg/kg; outline: as §1
Rattus norvegicus [3] = assay: Anticonvulsant activity in Sprague-Dawley rat assessed as protection against maximal electroshock-induced seizures at 30 mg/kg, po after 0.5 hrs; format: functional, organism-based; parameters: dose 30 mg/kg
Outline: (§2)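 Rats dosed orally at 30 mg/kg and tested in MES at several time points after dosing. Protection means seizures were prevented. Result is recorded as number of animals protected over number tested.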

Mus musculus [4] = assay: Anticonvulsant activity in CF1 mouse assessed as protection against subcutaneous metrazole-induced seizures at 100 mg/kg, ip after 0.5 hrs; format: functional, organism-based; parameters: dose 100 mg/kg; outline: as §1
Rattus norvegicus [5] = assay: Anticonvulsant activity in Sprague-Dawley rat assessed as protection against maximal electroshock-induced seizures at 30 mg/kg, po after 0.25 hrs; format: functional, organism-based; parameters: dose 30 mg/kg; outline: as §2
Rattus norvegicus [6] = assay: Anticonvulsant activity in Sprague-Dawley rat assessed as protection against maximal electroshock-induced seizures at 30 mg/kg, po after 1 hr; format: functional, organism-based; parameters: dose 30 mg/kg; outline: as §2
Mus musculus [7] = assay: Anticonvulsant activity in CF1 mouse assessed as protection against subcutaneous metrazole-induced seizures at 30 mg/kg, ip after 0.5 hrs; format: functional, organism-based; parameters: dose 30 mg/kg; outline: as §1
Mus musculus [8] = assay: Anticonvulsant activity in CF1 mouse assessed as protection against maximal electroshock-induced seizures at 300 mg/kg, ip after 4 hrs; format: functional, organism-based; parameters: dose 300 mg/kg; outline: as §1
Mus musculus [9] = assay: Anticonvulsant activity in CF1 mouse assessed as protection against subcutaneous metrazole-induced seizures at 300 mg/kg, ip after 4 hrs; format: functional, organism-based; parameters: dose 300 mg/kg; outline: as §1
Mus musculus [10] = assay: Anticonvulsant activity in CF1 mouse assessed as protection against maximal electroshock-induced seizures at 100 mg/kg, ip after 4 hrs; format: functional, organism-based; parameters: dose 100 mg/kg; outline: as §1
Rattus norvegicus [11] = species on record: Rattus norvegicus; assay: Displacement of [3H]CGP-12177 from beta1-adrenergic receptor in rat cerebral cortex at 50 uM after 60 mins by scintillation counting; format: tissue-based
Mus musculus [12] = assay: Anticonvulsant activity in CF1 mouse assessed as protection against subcutaneous metrazole-induced seizures at 30 mg/kg, ip after 4 hrs; format: functional, organism-based; parameters: dose 30 mg/kg; outline: as §1
Mus musculus [13] = assay: Anticonvulsant activity in CF1 mouse assessed as protection against maximal electroshock-induced seizures at 30 mg/kg, ip after 4 hrs; format: functional, organism-based; parameters: dose 30 mg/kg; outline: as §1
Mus musculus [14] = assay: Anticonvulsant activity in CF1 mouse assessed as protection against subcutaneous metrazole-induced seizures at 100 mg/kg, ip after 4 hrs; format: functional, organism-based; parameters: dose 100 mg/kg; outline: as §1
Rattus norvegicus [15] = assay: Anticonvulsant activity in Sprague-Dawley rat assessed as protection against maximal electroshock-induced seizures at 30 mg/kg, po after 2 hrs; format: functional, organism-based; parameters: dose 30 mg/kg; outline: as §2
Mus musculus [16] = assay: Neurotoxicity in CF1 mouse assessed as minimal motor impairment at 300 mg/kg, ip after 0.5 hrs by rotorod test; format: toxicity, organism-based; parameters: dose 300 mg/kg, route intraperitoneal; conditions: in vivo
Outline: (§3)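 Rotarod neurotoxicity screen in mice dosed i.p. at 30, 100 or 300 mg/kg, read 0.5 or 4 h after dosing. The animal must stay on a rod rotating at 6 rpm without falling, measured 3 times within 1 min. A fall counts as minimal motor impairment. Result is recorded as impaired animals over animals used.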

Rattus norvegicus [17] = assay: Neurotoxicity in Sprague-Dawley rat assessed as minimal motor impairment at 30 mg/kg, po after 0.5 hrs by rotorod test; conditions: in vivo
Rattus norvegicus [18] = assay: Anticonvulsant activity in po dosed Sprague-Dawley rat assessed as protection against subcutaneous metrazole-induced seizures after 4 hrs; format: functional
Outline: (§4)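 Quantitative oral assay in rats, run at a time to peak effect of 4 h. ED50 is the dose protecting 50% of animals against MES or ScMet seizures, with 95% confidence interval. TD50 is the dose giving neurotoxicity in 50% of animals. PI = TD50/ED50.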

Rattus norvegicus [19] = assay: Anticonvulsant activity in po dosed Sprague-Dawley rat assessed as protection against maximal electroshock-induced seizures after 4 hrs; format: functional; outline: as §4
Mus musculus [20] = assay: Neurotoxicity in CF1 mouse assessed as minimal motor impairment at 300 mg/kg, ip after 4 hrs by rotorod test; format: toxicity, organism-based; parameters: dose 300 mg/kg, route intraperitoneal; conditions: in vivo; outline: as §3
Mus musculus [21] = assay: Neurotoxicity in CF1 mouse assessed as minimal motor impairment at 100 mg/kg, ip after 4 hrs by rotorod test; format: toxicity, organism-based; parameters: dose 100 mg/kg, route intraperitoneal; conditions: in vivo; outline: as §3
Rattus norvegicus [22] = assay: Protective index, ratio of TD50 for po dosed Sprague-Dawley rat assessed as minimal motor impairment by rotorod test to ED50 for po dosed Sprague-Dawley rat assessed as protection against maximal electroshock-induced seizures; format: functional; outline: as §4
Mus musculus [23] = assay: Neurotoxicity in CF1 mouse assessed as minimal motor impairment at 100 mg/kg, ip after 0.5 hrs by rotorod test; format: toxicity, organism-based; parameters: dose 100 mg/kg, route intraperitoneal; conditions: in vivo; outline: as §3
Mus musculus [24] = assay: Neurotoxicity in CF1 mouse assessed as minimal motor impairment at 30 mg/kg, ip after 0.5 hrs by rotorod test; format: toxicity, organism-based; parameters: dose 30 mg/kg, route intraperitoneal; conditions: in vivo; outline: as §3
Rattus norvegicus [25] = assay: Neurotoxicity in Sprague-Dawley rat assessed as minimal motor impairment at 30 mg/kg, po after 1 hr by rotorod test; conditions: in vivo
Rattus norvegicus [26] = assay: Neurotoxicity in Sprague-Dawley rat assessed as minimal motor impairment at 30 mg/kg, po after 4 hrs by rotorod test; conditions: in vivo
Mus musculus [27] = assay: Neurotoxicity in CF1 mouse assessed as minimal motor impairment at 30 mg/kg, ip after 4 hrs by rotorod test; format: toxicity, organism-based; parameters: dose 30 mg/kg, route intraperitoneal; conditions: in vivo; outline: as §3
Rattus norvegicus [28] = assay: Neurotoxicity in Sprague-Dawley rat assessed as minimal motor impairment at 30 mg/kg, po after 0.25 hrs by rotorod test; conditions: in vivo
[29] = Neurotoxicity in po dosed Sprague-Dawley rat assessed as minimal motor impairment by rotorod test; format: toxicity, organism-based; conditions: in vivo
Rattus norvegicus [30] = assay: Neurotoxicity in Sprague-Dawley rat assessed as minimal motor impairment at 30 mg/kg, po after 2 hrs by rotorod test; conditions: in vivo

inhibition (Rattus norvegicus [11]): inactive
SMILES: COc1ccc2c(=O)c3cc(CN4CCN(C)CC4)ccc3oc2c1
Activity (Mus musculus [1]): inactive | Activity (Mus musculus [2]): inactive | Activity (Rattus norvegicus [3]): inactive | Activity (Mus musculus [4]): inactive | Activity (Rattus norvegicus [5]): inactive | Activity (Rattus norvegicus [6]): inactive | Activity (Mus musculus [7]): inactive | Activity (Mus musculus [8]): Active | Activity (Mus musculus [9]): inactive | Activity (Mus musculus [10]): inactive | Activity (Mus musculus [12]): inactive | Activity (Mus musculus [13]): inactive | Activity (Mus musculus [14]): inactive | Activity (Rattus norvegicus [15]): inactive

SMILES: COc1ccc2c(=O)c3cc(CN4CCN(Cc5ccccc5)CC4)ccc3oc2c1
Activity (Mus musculus [16]): Non-toxic | Activity (Rattus norvegicus [17]): Non-toxic | ED50 (Rattus norvegicus [18]): > 250 mg/kg | ED50 (Rattus norvegicus [19]): 105 mg/kg | Activity (Mus musculus [20]): Non-toxic | Activity (Mus musculus [21]): Non-toxic | Ratio TD50/ED50 (Rattus norvegicus [22]): >2.86 | Activity (Mus musculus [23]): Non-toxic | Activity (Mus musculus [24]): Non-toxic | Activity (Rattus norvegicus [25]): Non-toxic | Activity (Rattus norvegicus [26]): Non-toxic | Activity (Mus musculus [27]): Non-toxic | Activity (Rattus norvegicus [28]): Non-toxic | TD50 [29]: > 300 mg/kg | Activity (Rattus norvegicus [30]): Non-toxic
